Data set [1] addresses Cytochrome P450 3A4 (Homo sapiens, UniProt P08684). The data set is described as follows: Drug level in yeast cells expressing human CYP3A4 assessed as human CYP3A4-mediated compound formation by pre-incubated with 200 uM tebufenozide for 2 mins at 37 degC before NADPH addition by LC/MS method. The data set is classed as ADME, cell-based. The note with it: recombinant enzyme. An outline of the steps: (§1)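 Microsomes with 67 nM human P450 in 100 mM phosphate buffer, pH 7.4, preincubated 2 min at 37 °C. Reaction started with NADPH (1 mM final) at 37 °C and stopped at various times with two volumes of acetonitrile and shaking. After centrifugation (7,000 G, 10 min), the acetonitrile phase was analysed by HPLC and by LC/MS (ESI positive mode, m/z 100-500).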

Data set [2] deals with Cytochrome P450 2C19 (Homo sapiens, UniProt P33261). In words: Drug level in yeast cells expressing human CYP2C19 assessed as human CYP2C19-mediated compound formation by pre-incubated with 200 uM tebufenozide for 2 mins at 37 degC before NADPH addition by LC/MS method. Format: ADME, cell-based. The note with it: recombinant enzyme. In short, it runs like this: as §1
Data set [3] in a line: Retention time of the compound by HPLC method. The data set is classed as physicochemical.
Data set [4] in a line: Selectivity index, ratio of Vmax for human CYP3A4-mediated metabolite-M1 formation to Vmax for human CYP2C19-mediated metabolite-M1 formation. As to conditions: recombinant enzyme. An outline of the steps: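 Microsomes with 67 nM human CYP3A4 or CYP2C19 in 100 mM phosphate buffer, pH 7.4, with tebufenozide (1–50, 2% acetonitrile), preincubated 2 min at 37 °C. NADPH (1 mM final) was added, and reactions were stopped with acetonitrile after 5 min (CYP3A4) or 10 min (CYP2C19). M1 was quantified by HPLC, and Km and Vmax were fitted from rate (mol/min/mol P450) against substrate concentration.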

Data set [5] in a line: Selectivity index, ratio of Km for human CYP3A4-mediated metabolite-M1 formation to Km for human CYP2C19-mediated metabolite-M1 formation. As to conditions: recombinant enzyme.

Chain of Cytochrome P450 3A4 (P08684 whole entry): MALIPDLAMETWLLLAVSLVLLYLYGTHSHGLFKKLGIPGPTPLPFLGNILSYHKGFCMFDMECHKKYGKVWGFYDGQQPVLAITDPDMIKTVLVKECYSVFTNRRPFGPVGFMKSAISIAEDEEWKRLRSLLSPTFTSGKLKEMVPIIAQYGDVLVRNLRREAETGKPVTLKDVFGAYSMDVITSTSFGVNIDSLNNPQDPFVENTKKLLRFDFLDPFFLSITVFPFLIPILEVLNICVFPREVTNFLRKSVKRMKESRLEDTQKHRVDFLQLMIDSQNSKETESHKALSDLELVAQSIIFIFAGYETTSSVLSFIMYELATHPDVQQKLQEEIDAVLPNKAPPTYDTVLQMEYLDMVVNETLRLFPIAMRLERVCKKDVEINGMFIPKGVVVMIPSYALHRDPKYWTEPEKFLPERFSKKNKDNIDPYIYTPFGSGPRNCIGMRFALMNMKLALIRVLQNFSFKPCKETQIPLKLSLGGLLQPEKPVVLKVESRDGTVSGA
Chain of Cytochrome P450 2C19 (P33261 whole entry): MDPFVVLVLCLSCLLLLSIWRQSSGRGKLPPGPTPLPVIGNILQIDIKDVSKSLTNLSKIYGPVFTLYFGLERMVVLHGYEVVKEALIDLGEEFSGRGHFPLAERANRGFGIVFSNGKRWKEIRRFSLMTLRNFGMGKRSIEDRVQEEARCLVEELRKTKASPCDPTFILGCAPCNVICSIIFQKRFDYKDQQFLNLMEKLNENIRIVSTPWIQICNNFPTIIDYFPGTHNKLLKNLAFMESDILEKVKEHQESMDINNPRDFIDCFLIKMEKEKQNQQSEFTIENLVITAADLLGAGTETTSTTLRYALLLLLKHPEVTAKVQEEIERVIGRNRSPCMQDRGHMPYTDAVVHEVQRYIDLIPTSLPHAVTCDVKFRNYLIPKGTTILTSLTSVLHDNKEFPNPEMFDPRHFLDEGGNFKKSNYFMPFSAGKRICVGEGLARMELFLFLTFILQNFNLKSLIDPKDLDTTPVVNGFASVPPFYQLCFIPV

For the molecule `Cc1cc(C)cc(C(=O)N(NC(=O)c2ccc(C(C)O)cc2)C(C)(C)C)c1` (racemic), the Drug metabolism result in data set [1] and in data set [2] was “metabolite_detected” in each case. In data set [3], this molecule had a Retention_time of 9.5 min.

For `CCc1ccc(C(=O)NN(C(=O)c2cc(C)cc(C)c2)C(C)(C)CO)cc1`, the Drug metabolism result in data set [1] was “metabolite_detected”. Further, the Retention_time in data set [3] was determined as 14.5 min.

For `CCc1ccc(C(=O)NN(C(=O)c2cc(C)cc(CO)c2)C(C)(C)C)cc1`, the Drug metabolism entry in data set [1] was “metabolite_detected”. For the same molecule, the Retention_time in data set [3] was 10.5 min.

`CC(=O)c1ccc(C(=O)NN(C(=O)c2cc(C)cc(C)c2)C(C)(C)C)cc1`: the Drug metabolism result in data set [2] was “metabolite_detected”. The same molecule yielded a Retention_time in data set [3] of 12 min.

As for `C=Cc1ccc(C(=O)NN(C(=O)c2cc(C)cc(C)c2)C(C)(C)C)cc1`, the Drug metabolism result in data set [2] is “metabolite_detected”. The same molecule came in with a Retention_time in data set [3] of 15 min.

Consider `CCc1ccc(C(=O)NN(C(=O)c2cc(C)cc(C)c2)C(C)(C)C)cc1` [TEBUFENOZIDE], for which the results for the Ratio in data set [4] and in data set [5] were 6 and 4, respectively.

For the origin of these results see ChEMBL document CHEMBL3616473, “Identification and in silico prediction of metabolites of the model compound, tebufenozide by human CYP3A4 and CYP2C19” (Bioorg Med Chem, 2015).
